Source: ChEMBL document CHEMBL1148959, “Annoglabayin, a novel dimeric kaurane diterpenoid, and apoptosis in Hep G2 cells of annomontacin from the fruits of Annona glabra” (2004)

Columns and labels:
Assay type in all cases: functional
[1] = tested on: HepG2; test: Effect on morphology in human HepG2 cells assessed as low cellular shape change at 100 uM after 9 hrs by FACS
Outline: (§1)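 Hep G2 cells in DMEM/10% FCS were treated with or without 100 µM for 3, 6, 9 or 24 h, then trypsinized. Forward scatter (size) and side scatter (granularity) were read by flow cytometry. Normal versus low shape change was expressed as a percentage after gating out cellular debris. At least three runs; a representative run is shown.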

[2] = tested on: HepG2; test: Cell cycle arrest in human HepG2 cells assessed as accumulation at G1 phase at 75 uM after 24 hrs using propidium iodide staining by FACS
Outline: (§2)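 Hep G2 cells seeded at 5 × 10^5 per 60 mm dish 48 h ahead in DMEM with 10% FCS and antibiotics. Exposed 24 h; compound from DMSO stock diluted in medium. Adherent and floating cells pooled, fixed in PBS-MeOH (1:2) at 4 °C ≥18 h, then stained 30 min at room temperature in the dark with 50 µg/mL PI plus 50 µg/mL RNaseA. Flow cytometry at 488 nm excitation, emission >580 nm, doublets gated out; subG1 taken as the subdiploid fraction.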

[3] = tested on: HepG2; test: Effect on morphology in human HepG2 cells assessed as low cellular shape change at 100 uM after 3 hrs by FACS; outline: as §1
[4] = tested on: HepG2; test: Cell cycle arrest in human HepG2 cells assessed as accumulation at G1 phase at 25 uM after 24 hrs using propidium iodide staining by FACS; outline: as §2
[5] = tested on: HepG2; test: Cell cycle arrest in human HepG2 cells assessed as accumulation at subG1 phase at 75 uM after 24 hrs using propidium iodide staining by FACS; outline: as §2
[6] = tested on: HepG2; test: Induction of early apoptosis in human HepG2 cells assessed as number of cells with decreased mitochondrial transmembrane potential at 100 uM after 24 hrs using rhodamine 123 staining by FACS
Outline: (§3)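 Hep G2 cells seeded 5 × 105 per 60 mm dish 48 h ahead in DMEM with 10% FCS, penicillin, streptomycin and amphotericin B. Compound diluted into medium from a 200 mM DMSO stock and applied for 3, 6, 9 or 24 h; untreated cells as control. Medium then replaced with 5 µM rhodamine 123 for 30 min in the dark. Cells trypsinized and mean rhodamine 123 fluorescence read by flow cytometry. Run at least three times, with a representative experiment shown.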

[7] = tested on: HepG2; test: Induction of apoptosis in human HepG2 cells assessed as cellular membrane damage at 100 uM after 3 hrs using propidium iodide staining by FACS
Outline: (§4)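 Treated or untreated for 3, 6, 9 or 24 h at 100 µM, Hep G2 cells were trypsinized and stained 10 min with 5 µg/mL PI. Argon laser excitation at 488 nm, emission >580 nm, ≥10 000 cells counted. Cells were classed as intact or membrane-damaged after gating out debris. At least three runs; a representative run is shown.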

[8] = tested on: HepG2; test: Cell cycle arrest in human HepG2 cells assessed as accumulation at subG1 phase at 50 uM after 24 hrs using propidium iodide staining by FACS; outline: as §2
[9] = tested on: HepG2; test: Cell cycle arrest in human HepG2 cells assessed as accumulation at G2M phase at 25 uM after 24 hrs using propidium iodide staining by FACS; outline: as §2
[10] = tested on: HepG2; test: Effect on morphology in human HepG2 cells assessed as low cellular shape change at 100 uM after 6 hrs by FACS; outline: as §1
[11] = tested on: HepG2; test: Cell cycle arrest in human HepG2 cells assessed as accumulation at subG1 phase at 25 uM after 24 hrs using propidium iodide staining by FACS; outline: as §2
[12] = tested on: HepG2; test: Induction of apoptosis in human HepG2 cells assessed as cellular membrane damage at 100 uM after 6 hrs using propidium iodide staining by FACS; outline: as §4
[13] = tested on: HepG2; test: Cell cycle arrest in human HepG2 cells assessed as accumulation at G2M phase at 75 uM after 24 hrs using propidium iodide staining by FACS; outline: as §2
[14] = tested on: HepG2; test: Cell cycle arrest in human HepG2 cells assessed as accumulation at G2M phase at 50 uM after 24 hrs using propidium iodide staining by FACS; outline: as §2
[15] = tested on: HepG2; test: Cell cycle arrest in human HepG2 cells assessed as accumulation at S phase at 25 uM after 24 hrs using propidium iodide staining by FACS; outline: as §2
[16] = tested on: HepG2; test: Induction of early apoptosis in human HepG2 cells assessed as number of cells with decreased mitochondrial transmembrane potential at 100 uM after 9 hrs using rhodamine 123 staining by FACS; outline: as §3
[17] = tested on: HepG2; test: Effect on morphology in human HepG2 cells assessed as low cellular shape change at 100 uM after 24 hrs by FACS; outline: as §1
[18] = tested on: HepG2; test: Cell cycle arrest in human HepG2 cells assessed as accumulation at S phase at 50 uM after 24 hrs using propidium iodide staining by FACS; outline: as §2
[19] = tested on: HepG2; test: Cell cycle arrest in human HepG2 cells assessed as accumulation at G2M phase at 100 uM after 24 hrs using propidium iodide staining by FACS; outline: as §2
[20] = tested on: HepG2; test: Induction of early apoptosis in human HepG2 cells assessed as number of cells with decreased mitochondrial transmembrane potential at 100 uM after 3 hrs using rhodamine 123 staining by FACS; outline: as §3
[21] = tested on: HepG2; test: Cell cycle arrest in human HepG2 cells assessed as accumulation at G1 phase at 50 uM after 24 hrs using propidium iodide staining by FACS; outline: as §2
[22] = tested on: HepG2; test: Cell cycle arrest in human HepG2 cells assessed as accumulation at G1 phase at 100 uM after 24 hrs using propidium iodide staining by FACS; outline: as §2
[23] = tested on: HepG2; test: Induction of early apoptosis in human HepG2 cells assessed as number of cells with decreased mitochondrial transmembrane potential at 100 uM after 6 hrs using rhodamine 123 staining by FACS; outline: as §3
[24] = tested on: HepG2; test: Cell cycle arrest in human HepG2 cells assessed as accumulation at S phase at 100 uM after 24 hrs using propidium iodide staining by FACS; outline: as §2
[25] = tested on: HepG2; test: Induction of apoptosis in human HepG2 cells assessed as cellular membrane damage at 100 uM after 9 hrs using propidium iodide staining by FACS; outline: as §4
[26] = tested on: HepG2; test: Induction of apoptosis in human HepG2 cells assessed as cellular membrane damage at 100 uM after 24 hrs using propidium iodide staining by FACS; outline: as §4
[27] = tested on: HepG2; test: Cell cycle arrest in human HepG2 cells assessed as accumulation at S phase at 75 uM after 24 hrs using propidium iodide staining by FACS; outline: as §2
[28] = tested on: HepG2; test: Cell cycle arrest in human HepG2 cells assessed as accumulation at subG1 phase at 100 uM after 24 hrs using propidium iodide staining by FACS; outline: as §2

Compound: CCCCCCCCCCCC[C@H](O)[C@@H]1CC[C@@H]([C@@H](O)CCCCCCC(O)CCCCC[C@@H](O)CC2=C[C@H](C)OC2=O)O1 (stereo partly drawn) [ANNOMONTACIN]
- Activity [1]: 75.4%
- Activity [2]: 54.3%
- Activity [3]: 40.1%
- Activity [4]: 50.2%
- Activity [5]: 50.7%
- Flu intensity [6]: 75
- Activity [7]: 7.1%
- Activity [8]: 12.2%
- Activity [9]: 10.8%
- Activity [10]: 50.5%
- Activity [11]: 4.4%
- Activity [12]: 6.9%
- Activity [13]: 9.8%
- Activity [14]: 8.3%
- Activity [15]: 39.1%
- Flu intensity [16]: 213
- Activity [17]: 80.1%
- Activity [18]: 37.1%
- Activity [19]: 10.4%
- Flu intensity [20]: 367
- Activity [21]: 54.6%
- Activity [22]: 56.7%
- Flu intensity [23]: 241
- Activity [24]: 32.9%
- Activity [25]: 32.4%
- Activity [26]: 69.5%
- Activity [27]: 35.9%
- Activity [28]: 58.3%
